Published values pooled from the literature.
Compare with care: the assays were run in different laboratories.
CTSB: Cathepsin B (CTSB, Homo sapiens, UniProt P07858)
STAT3: Signal transducer and activator of transcription 3 (STAT3, Homo sapiens, UniProt P40763)

| Structure (SMILES) | target | test | conditions | endpoint | value |
| --- | --- | --- | --- | --- | --- |
| CCC(C(=O)Nc1cc(NC2CCNC2)ccc1C)n1cc(Br)cc2nc(SCc3ccc(F)cc3)nc1-2 (stereo not shown) | CTSB | enzyme activity, inhibitor |  | IC50 | > 100000 nM |
| COC(=O)c1cc(N(C)C(=O)c2ccn3ncc(-c4ccc(C(=O)O)cc4)c3c2)ccc1Cl | Serine/threonine-protein kinase pim-1 (PIM1, Homo sapiens, UniProt P11309) | enzyme activity, inhibitor |  | IC50 | 93.7 nM |
| NC(=O)CC[C@H](NC(=O)[C@@H]1CC[C@@H]2CCN(C(=O)CCCCCC#Cc3cccc4c3CN(C3CCC(=O)NC3=O)C4=O)C[C@H](NC(=O)c3cc4cc(C(F)(F)P(=O)(O)O)ccc4[nH]3)C(=O)N21)C(=O)NC(c1ccccc1)c1ccccc1 (stereo partly shown) | STAT3 | protein level, degrader, luciferase |  | DC50 | 360 to 380 nM |
| Cn1nccc1[C@]1(CNC(=O)c2ccc(F)c(F)c2-c2ccc(C(F)(F)F)cc2)NC(=O)NC1=O | CTSB | enzyme activity, inhibitor |  | IC50 | > 100000 nM |
| CCC(C(=O)Nc1cc(NC2CNC2)ccc1C)n1cccc2nc(SCc3ccc(F)cc3)nc1-2 (stereo not shown) | CTSB | enzyme activity, inhibitor |  | IC50 | > 100000 nM |
| CC[C@H](C)[C@H](NC(=O)[C@H](CO)NC(=O)CNC(=O)[C@@H](NC(=O)[C@@H](NC(=O)[C@@H](NC(=O)CN)[C@@H](C)O)C(C)C)[C@@H](C)O)C(=O)N[C@@H](CC(C)C)C(=O)N[C@H](C(=O)N1CCC[C@H]1C(=O)N[C@H](C(=O)N[C@@H](CC(=O)O)C(=O)N[C@@H](Cc1ccc(O)cc1)C(=O)NCC(=O)N[C@H]1CSSC[C@@H](C(=O)N[C@@H](CO)C(=O)N[C@H](C(=O)N[C@@H](C)C(=O)N[C@@H](CCSC)C(=O)N[C@@H](Cc2ccc(O)cc2)C(=O)NCC(=O)NCC(=O)N[C@H](C(=O)N[C@H](C(=O)N[C@@H](CC(=O)O)C(=O)N2CCC[C@H]2C(=O)N[C@H](C(=O)N[C@@H](CCCNC(=N)N)C(=O)N[C@@H](Cc2ccccc2)C(=O)N2CCC[C@H]2C(=O)N[C@@H](CC(N)=O)C(=O)N[C@@H](C)C(=O)N[C@@H](Cc2c[nH]c3ccccc23)C(=O)N[C@@H](CCCNC(=N)N)C(=O)N[C@@H](CCC(=O)O)C(=O)N[C@@H](CC(C)C)C(=O)O)[C@@H](C)CC)[C@@H](C)CC)C(C)C)C(C)C)NC(=O)[C@H](CC(C)C)NC(=O)[C@H](Cc2ccccc2)NC(=O)[C@@H]2CCCN2C(=O)[C@H](CC(N)=O)NC(=O)[C@H](Cc2ccccc2)NC1=O)[C@@H](C)CC)[C@@H](C)O | CTSB | enzyme activity, inhibitor |  | IC50 | > 200000 nM |
| CC(C)C[C@H](NC(=O)[C@H]1O[C@@H]1C(=O)O)C(=O)NCCCCN=C(N)N | CTSB | enzyme activity, inhibitor |  | IC50 | 5.2 nM |
| NC(=O)CC[C@H](NC(=O)[C@@H]1CC[C@@H]2CCN(C(=O)CCCCCC#Cc3cccc4c3CN(C3CCC(=O)NC3=O)C4=O)C[C@H](NC(=O)c3cc4cc(C(=O)P(=O)(O)O)ccc4[nH]3)C(=O)N21)C(=O)NC(c1ccccc1)c1ccccc1 (stereo partly shown) | STAT3 | protein level, degrader, luciferase |  | DC50 | 360 to 380 nM |
| CNC(=O)c1ccc(-c2cnn3ccc(C(=O)N(C)c4ccc(Cl)c(C(=O)O)c4)cc23)cc1 | ALK tyrosine kinase receptor (ALK, Homo sapiens, UniProt Q9UM73) | enzyme activity, inhibitor |  | IC50 | > 30000 nM |
| CC(=O)N[C@H]1Cc2ccc(cc2)OC/C=C/C[C@@H](C(=O)N[C@@H](CCCNC(=N)N)C(=O)c2nc3ccccc3s2)NC(=O)[C@H](CC(C)C)NC1=O | Suppressor of tumorigenicity 14 protein (ST14, Homo sapiens, UniProt Q9Y5Y6) | enzyme activity, inhibitor, fluorescence | with preincubation | IC50 | 4.6 nM |
